Data set [1] can be described thus: Apparent permeability across apical to basolateral side in human Caco-2 cells at 10 uM incubated for 90 mins at pH 7.4 by LC/MS analysis. Type of data set: ADME, cell-based. The conditions noted are these: Caco-2, pH 7.4. In general terms: Caco-2 cells form a polarised layer with tight junctions and transporters.
Data set [2] in a line: Apparent permeability across basolateral to apical side in human Caco-2 cells at 10 uM incubated for 90 mins at pH 7.4 by LC/MS analysis. It is filed as ADME, cell-based. The conditions noted are these: Caco-2, pH 7.4.
The target in data set [3] is T1, Histone-lysine N-methyltransferase, H3 lysine-79 specific (Homo sapiens, UniProt Q8TEK3). The experiment in a line: Inhibition of recombinant N-terminal DOT1L (1 to 420 residues) (unknown origin) expressed in Escherichia coli (DE3) using [3H]-SAM as substrate preincubated for 30 mins followed by substrate addition and measured after 2 hrs by Topcount reader analysis.

The test system of data set [4] is MV4-11. The experiment in a line: Downregulation of H3K79me2 in human MV4-11 cells habouring MLL/AF4 fusion protein measured upto 48 hrs by immuno blot analysis. It is filed as functional, cell-based.
Data set [5] deals with MOLM-13. The data set can be described thus: Downregulation of H3K79me2 in human MOLM-13 cells at 1 uM by immuno blot analysis. Type of data set: functional, cell-based. Conditions: time 3-7 day, TDE = time-dependent effect. Put shortly:
(§1)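 Exponentially growing Molm13 cells were plated at 2 × 10^5 per well in 2 ml and exposed to 1 μM compound or DMSO for the indicated times. Extracted histones (3 μg) were run on 10% Bis-Tris gels and transferred to nitrocellulose. Blots were probed with primary antibody (1:1000 in 5% milk/TBS-T), then anti-rabbit secondary, with chemiluminescent detection.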

The nature of data set [6]: cells. Conditions: Homo sapiens, A-431.
The target in data set [7] is Histone-lysine N-methyltransferase 2A (Homo sapiens) (UniProt Q03164). The data set can be described thus: Inhibition of MLL (unknown origin) using H3 1-25 peptide in presence of SAM. Put shortly: (§2)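 Radiometric methyltransferase panel in which 3H-SAM, at or below each enzyme's Km, methylates biotinylated peptide substrates. They were quenched with 7.5 M guanidine-HCl, diluted, captured on streptavidin flash plates for 1 h, and counted by scintillation.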

In data set [8] the target is Histone-lysine N-methyltransferase KMT5C (Homo sapiens) (UniProt Q86Y97). The data set can be described thus: Inhibition of SUV420H2 (unknown origin) using H4 K20Me1 peptide in presence of SAM. Summed up: as §2
For data set [9], the system named is MOLM-13. The data set can be described thus: Downregulation of H3K79me2 in human MOLM-13 cells measured for 3 to 7 days by immuno blot analysis. Type of data set: functional, cell-based. Conditions: dose 1.0 µM, time 3-7 day. Summed up:
as §1

Data set [10] has as its target T2, Protein arginine N-methyltransferase 5 (Homo sapiens, UniProt O14744). The experiment in a line: Inhibition of human PRMT5. Put shortly:
as §2

The target of data set [11] is Histone-lysine N-methyltransferase EHMT2 (Homo sapiens) (UniProt Q96KQ7). The experiment in a line: Inhibition of G9a (unknown origin) using H3 1-25 peptide in presence of SAM. Summed up: as §2
The target of data set [12] is Histone-lysine N-methyltransferase SUV39H2 (Homo sapiens) (UniProt Q9H5I1). The data set can be described thus: Inhibition of SUV39H2 (unknown origin) using H3 1-25 peptide in presence of SAM. Put shortly: as §2
For data set [13], the species on record is Homo sapiens. The data set can be described thus: Inhibition of PRC2 (unknown origin) using H3 21-44 peptide in presence of SAM. Put shortly:
as §2

A short description of data set [14]: cells. Conditions: Homo sapiens, MCF-10A.
Data set [15] addresses Protein arginine N-methyltransferase 3 (Homo sapiens) (UniProt O60678). The data set can be described thus: Inhibition of PRMT3 (unknown origin) using H3 1-24 peptide in presence of SAM. Summed up: as §2
The target in data set [16] is Histone-lysine N-methyltransferase EHMT1 (Homo sapiens) (UniProt Q9H9B1). The data set can be described thus: Inhibition of EHMT1 (unknown origin) using H3 1-25 peptide in presence of SAM. Summed up: as §2
For data set [17], the target named is N-lysine methyltransferase KMT5A (Homo sapiens) (UniProt Q9NQR1). The experiment in a line: Inhibition of SETD8 (unknown origin) using […] in presence of SAM. Summed up: as §2
The target in data set [18] is DNA (cytosine-5)-methyltransferase 1 (Homo sapiens) (UniProt P26358). The data set can be described thus: Inhibition of DNMT1 (unknown origin) using ds-DNA peptide in presence of SAM. Summed up: as §2
Data set [19] concerns the target Histone-lysine N-methyltransferase SETDB1 (Homo sapiens) (UniProt Q15047). The experiment in a line: Inhibition of SETDB1 (unknown origin) using H3 1-25 peptide in presence of SAM. Summed up: as §2
Data set [20] has as its target Histone-lysine N-methyltransferase SETD7 (Homo sapiens) (UniProt Q8WTS6). The data set can be described thus: Inhibition of SETD7 (unknown origin) using H3 1-25 peptide in presence of SAM. Put shortly: as §2
Data set [21] has as its target T2, Protein arginine N-methyltransferase 5. The experiment in a line: Inhibition of PRMT5 (unknown origin) using H4 1-24 peptide in presence of SAM. Put shortly:
as §2

The target in data set [22] is Histone-lysine N-methyltransferase KMT5B (Homo sapiens) (UniProt Q4FZB7). The experiment in a line: Inhibition of […] (unknown origin) using H4 K20Me1 peptide in presence of SAM. Summed up: as §2
Data set [23] deals with T1, Histone-lysine N-methyltransferase, H3 lysine-79 specific. The experiment in a line: Binding affinity to recombinant N-terminal DOT1L (1 to 420 residues) (unknown origin) expressed in Escherichia coli (DE3) assessed as dissociation constant by surface plasmon resonance assay. (Surface plasmon resonance follows binding to a sensor surface in real time, without labels.)

Data set [24] has the same target. The data set can be described thus: Binding affinity to recombinant N-terminal DOT1L (1 to 420 residues) (unknown origin) expressed in Escherichia coli (DE3) assessed as dissociation constant by SPR analysis.

The values below come from ChEMBL document CHEMBL5653612, “Catalytic site remodelling of the DOT1L methyltransferase by selective inhibitors” (Nat Commun, 2012).

The structures appear in SMILES notation. The source made the active and inactive calls. No cut-off for these calls is given here.

T1 sequence (Q8TEK3 whole entry, the tested form may be a part): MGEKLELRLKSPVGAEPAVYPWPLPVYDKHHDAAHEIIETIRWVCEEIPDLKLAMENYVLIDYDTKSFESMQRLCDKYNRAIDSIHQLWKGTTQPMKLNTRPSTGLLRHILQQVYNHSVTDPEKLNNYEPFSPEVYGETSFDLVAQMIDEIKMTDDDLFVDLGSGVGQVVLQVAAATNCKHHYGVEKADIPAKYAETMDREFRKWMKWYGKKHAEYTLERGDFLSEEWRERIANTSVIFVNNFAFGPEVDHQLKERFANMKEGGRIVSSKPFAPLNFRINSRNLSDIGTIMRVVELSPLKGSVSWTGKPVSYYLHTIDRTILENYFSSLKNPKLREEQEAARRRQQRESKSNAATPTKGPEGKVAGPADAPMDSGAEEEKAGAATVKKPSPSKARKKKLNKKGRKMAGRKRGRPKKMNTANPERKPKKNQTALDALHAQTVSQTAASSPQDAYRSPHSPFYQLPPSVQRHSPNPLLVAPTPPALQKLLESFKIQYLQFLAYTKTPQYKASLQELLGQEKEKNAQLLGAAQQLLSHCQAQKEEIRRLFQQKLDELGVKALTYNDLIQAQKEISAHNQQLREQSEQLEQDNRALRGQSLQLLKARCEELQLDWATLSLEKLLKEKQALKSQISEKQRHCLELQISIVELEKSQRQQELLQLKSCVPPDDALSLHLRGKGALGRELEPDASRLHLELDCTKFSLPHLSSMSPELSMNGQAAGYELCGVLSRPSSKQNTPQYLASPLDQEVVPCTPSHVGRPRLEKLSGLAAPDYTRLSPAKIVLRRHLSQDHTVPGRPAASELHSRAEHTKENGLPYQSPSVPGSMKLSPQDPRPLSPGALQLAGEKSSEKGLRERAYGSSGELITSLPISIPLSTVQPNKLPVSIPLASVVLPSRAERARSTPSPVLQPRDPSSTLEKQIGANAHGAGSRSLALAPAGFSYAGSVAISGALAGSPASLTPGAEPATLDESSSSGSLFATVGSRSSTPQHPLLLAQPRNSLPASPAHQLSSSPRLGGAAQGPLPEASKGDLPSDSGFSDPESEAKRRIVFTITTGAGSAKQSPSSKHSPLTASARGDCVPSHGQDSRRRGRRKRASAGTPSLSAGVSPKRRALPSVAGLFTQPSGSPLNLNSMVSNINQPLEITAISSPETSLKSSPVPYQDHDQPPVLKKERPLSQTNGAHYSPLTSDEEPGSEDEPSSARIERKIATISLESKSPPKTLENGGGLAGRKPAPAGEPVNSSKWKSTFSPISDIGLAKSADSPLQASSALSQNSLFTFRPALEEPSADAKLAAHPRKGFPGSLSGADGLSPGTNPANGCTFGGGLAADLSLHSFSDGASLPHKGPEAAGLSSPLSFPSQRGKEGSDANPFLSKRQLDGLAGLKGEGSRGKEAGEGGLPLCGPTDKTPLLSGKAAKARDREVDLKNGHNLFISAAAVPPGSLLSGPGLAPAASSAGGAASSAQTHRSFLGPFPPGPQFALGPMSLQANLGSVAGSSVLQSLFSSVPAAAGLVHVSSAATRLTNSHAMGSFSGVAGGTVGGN
T2 sequence (O14744 whole entry): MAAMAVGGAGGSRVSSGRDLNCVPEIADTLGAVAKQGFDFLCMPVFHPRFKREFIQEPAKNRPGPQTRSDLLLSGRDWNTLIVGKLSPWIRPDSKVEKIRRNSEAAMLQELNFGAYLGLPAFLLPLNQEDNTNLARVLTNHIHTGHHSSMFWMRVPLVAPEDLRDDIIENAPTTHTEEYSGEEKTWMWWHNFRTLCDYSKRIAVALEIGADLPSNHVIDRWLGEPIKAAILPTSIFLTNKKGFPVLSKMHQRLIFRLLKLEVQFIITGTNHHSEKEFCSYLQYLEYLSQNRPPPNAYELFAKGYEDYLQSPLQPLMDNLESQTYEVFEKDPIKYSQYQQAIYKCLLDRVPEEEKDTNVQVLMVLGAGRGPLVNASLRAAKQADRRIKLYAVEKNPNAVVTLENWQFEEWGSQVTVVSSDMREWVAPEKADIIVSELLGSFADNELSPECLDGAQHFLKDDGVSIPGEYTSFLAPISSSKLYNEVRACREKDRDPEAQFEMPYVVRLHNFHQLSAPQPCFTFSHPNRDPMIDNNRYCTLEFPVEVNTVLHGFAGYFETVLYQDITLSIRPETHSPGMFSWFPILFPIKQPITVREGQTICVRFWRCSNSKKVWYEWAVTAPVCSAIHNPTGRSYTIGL
Chain of Histone-lysine N-methyltransferase KMT5C (Homo sapiens) (Q86Y97 whole entry, looked up): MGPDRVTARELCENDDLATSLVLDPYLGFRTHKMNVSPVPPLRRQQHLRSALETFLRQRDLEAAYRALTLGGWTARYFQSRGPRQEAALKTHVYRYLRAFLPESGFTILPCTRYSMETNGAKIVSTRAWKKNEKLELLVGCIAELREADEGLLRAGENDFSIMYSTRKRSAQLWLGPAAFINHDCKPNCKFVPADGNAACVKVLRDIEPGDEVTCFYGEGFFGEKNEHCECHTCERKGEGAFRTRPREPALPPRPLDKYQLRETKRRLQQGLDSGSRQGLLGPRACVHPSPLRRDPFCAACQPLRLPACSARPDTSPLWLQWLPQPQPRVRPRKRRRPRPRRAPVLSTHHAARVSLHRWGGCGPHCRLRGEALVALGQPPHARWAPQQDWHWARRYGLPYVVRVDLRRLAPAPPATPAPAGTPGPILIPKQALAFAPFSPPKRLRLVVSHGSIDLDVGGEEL
Chain of Histone-lysine N-methyltransferase SUV39H2 (Homo sapiens) (Q9H5I1 whole entry): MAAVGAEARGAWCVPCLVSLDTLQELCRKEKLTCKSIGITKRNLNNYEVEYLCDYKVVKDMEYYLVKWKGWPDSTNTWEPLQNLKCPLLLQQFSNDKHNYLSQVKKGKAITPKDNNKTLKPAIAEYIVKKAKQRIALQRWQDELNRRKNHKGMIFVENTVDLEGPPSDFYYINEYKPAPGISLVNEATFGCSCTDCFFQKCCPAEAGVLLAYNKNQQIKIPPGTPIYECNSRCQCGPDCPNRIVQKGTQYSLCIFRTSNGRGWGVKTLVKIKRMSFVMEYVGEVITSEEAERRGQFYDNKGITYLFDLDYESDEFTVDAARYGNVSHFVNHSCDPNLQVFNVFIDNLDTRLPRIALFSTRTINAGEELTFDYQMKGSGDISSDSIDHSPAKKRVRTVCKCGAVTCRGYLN
Chain of Histone-lysine N-methyltransferase KMT5B (Homo sapiens) (Q4FZB7 whole entry, looked up, the tested form may be a part): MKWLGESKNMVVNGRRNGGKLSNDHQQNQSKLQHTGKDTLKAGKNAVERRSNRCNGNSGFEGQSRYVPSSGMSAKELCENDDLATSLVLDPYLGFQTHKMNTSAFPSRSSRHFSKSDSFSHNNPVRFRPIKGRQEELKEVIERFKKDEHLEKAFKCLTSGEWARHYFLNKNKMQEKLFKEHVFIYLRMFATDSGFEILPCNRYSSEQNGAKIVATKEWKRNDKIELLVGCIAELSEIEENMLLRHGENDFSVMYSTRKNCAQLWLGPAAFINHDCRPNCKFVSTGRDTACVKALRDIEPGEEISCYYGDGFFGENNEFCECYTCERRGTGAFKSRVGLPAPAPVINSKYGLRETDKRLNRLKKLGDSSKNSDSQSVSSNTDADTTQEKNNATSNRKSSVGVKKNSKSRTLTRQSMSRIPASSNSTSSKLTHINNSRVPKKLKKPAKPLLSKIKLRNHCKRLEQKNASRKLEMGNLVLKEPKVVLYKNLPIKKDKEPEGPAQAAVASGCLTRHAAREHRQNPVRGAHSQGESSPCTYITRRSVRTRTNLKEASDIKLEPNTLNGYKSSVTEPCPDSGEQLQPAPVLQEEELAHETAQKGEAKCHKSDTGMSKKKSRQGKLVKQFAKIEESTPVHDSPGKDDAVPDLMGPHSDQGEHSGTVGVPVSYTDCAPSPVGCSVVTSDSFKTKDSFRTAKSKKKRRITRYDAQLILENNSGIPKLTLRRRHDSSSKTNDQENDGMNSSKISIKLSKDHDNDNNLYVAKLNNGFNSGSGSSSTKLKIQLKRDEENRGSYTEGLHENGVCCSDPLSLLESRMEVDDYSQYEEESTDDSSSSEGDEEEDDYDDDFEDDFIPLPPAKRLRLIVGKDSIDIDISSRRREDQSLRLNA
Chain of N-lysine methyltransferase KMT5A (Homo sapiens) (Q9NQR1 whole entry): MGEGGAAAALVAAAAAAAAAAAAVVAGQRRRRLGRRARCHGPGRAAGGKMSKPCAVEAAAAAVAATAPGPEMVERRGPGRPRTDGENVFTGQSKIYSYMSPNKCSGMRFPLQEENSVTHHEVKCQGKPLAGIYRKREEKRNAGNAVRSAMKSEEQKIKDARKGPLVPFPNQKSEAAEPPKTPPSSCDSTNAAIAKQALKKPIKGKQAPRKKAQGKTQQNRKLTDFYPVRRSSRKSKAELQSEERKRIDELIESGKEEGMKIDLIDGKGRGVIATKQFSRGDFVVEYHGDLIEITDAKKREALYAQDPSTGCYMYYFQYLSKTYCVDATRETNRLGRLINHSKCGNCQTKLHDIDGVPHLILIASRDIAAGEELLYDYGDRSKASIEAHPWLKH
Chain of Histone-lysine N-methyltransferase SETD7 (Homo sapiens) (Q8WTS6 whole entry): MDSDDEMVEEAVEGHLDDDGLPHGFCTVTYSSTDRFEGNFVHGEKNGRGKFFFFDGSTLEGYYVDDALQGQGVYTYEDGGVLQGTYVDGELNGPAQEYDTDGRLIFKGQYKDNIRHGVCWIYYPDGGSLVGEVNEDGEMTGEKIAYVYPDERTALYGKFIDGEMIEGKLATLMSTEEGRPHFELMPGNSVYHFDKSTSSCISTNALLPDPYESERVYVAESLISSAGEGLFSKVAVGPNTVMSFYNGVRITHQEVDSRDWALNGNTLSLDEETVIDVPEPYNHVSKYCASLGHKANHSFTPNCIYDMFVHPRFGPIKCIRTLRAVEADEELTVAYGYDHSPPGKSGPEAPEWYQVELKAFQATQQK

Usually Papp A→B stands for how fast a substance crosses the layer from the apical side. Broadly, the Papp B→A is how fast a substance crosses the layer from the basolateral side. Take `COCCc1ccc(OCC(O)CNC(C)C)cc1` (centres undefined) [METOPROLOL]: in [1], the Papp A→B at 1.5 h, 10 µM stood at 68.2 ×10⁻⁶ cm/s. Also, the Papp B→A at 1.5 h, 10 µM in data set [2] came to 31.1 ×10⁻⁶ cm/s.

Broadly, the IC50 is the concentration needed to halve the response being measured. For the molecule `CC(C)N(CCCNC(=O)c1ccc(C(C)(C)C)cc1)C[C@H]1O[C@@H](n2cnc3c(N)ncnc32)[C@H](O)[C@@H]1O`, the IC50 result in [3] is “Not Active”.

As to `CC(C)N(CCCNC(=O)Nc1ccc(C(C)(C)C)cc1)C[C@H]1O[C@@H](n2cnc3c(N)ncnc32)[C@H](O)[C@@H]1O`, the outcome in [4] was Active.

On to `CC(C)N(CCCNC(=O)Nc1ccc(C(C)(C)C)cc1)C[C@H]1O[C@@H](n2ccc3c(N)ncnc32)[C@H](O)[C@@H]1O`, for which the outcome in data set [4] was Active. The figures for the Activity result in data set [5] and in [9] were “Tde” and “Dose-Dependent Effect”, respectively. Further, the 50% inhibitory concentration (IC50) in data set [6] worked out at 264 nM; in [10] it was 500 nM; in data set [14], 84 nM. Moreover, the inhibition result in data set [7], in data set [8], in [11], in data set [12], in data set [13] and in data set [15] was “inactive” each time. In addition, the inhibition entry in data set [16], in data set [17], in [18], in [19], in data set [20] and in [21] was “inactive” each time. The inhibition result in data set [22] is “inactive”. The apparent permeability from basolateral to apical (Papp B→A) at 1.5 h, 10 µM in data set [2] was determined as 5.4 ×10⁻⁶ cm/s.

As a reminder, the Kd is the free concentration of one partner at which half of the binding sites on the other are occupied at equilibrium, for simple one-to-one binding. For the molecule `CC(C)(C)c1ccc(NC(=O)NCCCNC[C@H]2O[C@@H](n3cc(Br)c4c(N)ncnc43)[C@H](O)[C@@H]2O)cc1`, the result in data set [4] was Active. Further, the Kd in data set [23] and in data set [24] was 3.35 nM each time. For the same molecule, the IC50 in data set [3] (read-out: IC50) was found to be 3.6 nM.

Consider `Cc1ccc(NC(=O)NCCCN(C[C@H]2O[C@@H](n3cnc4c(N)ncnc43)[C@H](O)[C@@H]2O)C(C)C)cc1`, for which the outcome in [4] was Active. In addition, the Kd in [23] and in [24] was 26.9 nM throughout. The IC50 in [3] (read-out: IC50) is 40.3 nM.

As for `C[C@H]1O[C@@H](O[C@H]2[C@@H](O)C[C@H](O[C@H]3[C@@H](O)C[C@H](O[C@H]4CC[C@@]5(C)[C@H](CC[C@@H]6[C@@H]5C[C@@H](O)[C@]5(C)[C@@H](C7=CC(=O)OC7)CC[C@]65O)C4)O[C@@H]3C)O[C@@H]2C)C[C@H](O)[C@@H]1O` [DIGOXIN], in data set [1], the Papp A→B at 1.5 h, 10 µM is 0.4 ×10⁻⁶ cm/s. The Papp B→A at 1.5 h, 10 µM in [2] was found to be 13.2 ×10⁻⁶ cm/s.
